# Laboratory results: ChEMBL document CHEMBL3616442, “Unconventional Knoevenagel-type indoles: Synthesis and cell-based studies for the identification of pro-apoptotic agents” (Eur J Med Chem, 2015)
# pEC50: −log10 of the molar value.
# Assays:
# MT4 = experiment: Antiproliferative activity against human MT4 cells after 96 hrs by MTT assay; format: functional, cell-based; conditions: MT4, 96 h
# Outline: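 Exponentially growing MT-4 cells (CD4+ human T-cells carrying integrated HTLV-1 genome), seeded at 1×10^5 cells/mL in RPMI-1640 with 10% FCS and antibiotics. Serial dilutions of compound (DMSO stock 100 mM, diluted in medium), 37 °C, 5% CO₂, 96 h. Viability read by MTT. 50% inhibition versus untreated controls by linear regression. Mean ± SD of three independent determinations.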
# CCRF-CEM = experiment: Cytotoxicity against human CCRF-CEM cells after 96 hrs by MTT assay; format: functional, cell-based
# Outline: (§1)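 ATCC cell lines, mycoplasma-free by Hoechst staining. Haematological lines in RPMI-1640, solid-tumour and normal fibroblast lines in their own media, all with 10% FCS and antibiotics, at 37 °C in 5% CO₂. Compounds added as serial dilutions from a 100 mM DMSO stock diluted in medium. Viability by MTT after 96 h at 37 °C. Mean ± SD of three independent determinations.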
# WIL2-NS = experiment: Cytotoxicity against human WIL2-NS cells after 96 hrs by MTT assay; format: functional, cell-based; outline: as §1
# CCRF-SB = experiment: Cytotoxicity against human CCRF-SB cells after 96 hrs by MTT assay; format: functional, cell-based; outline: as §1
# MRC5 = experiment: Cytotoxicity against human MRC5 cells after 96 hrs by MTT assay; format: cell-based; conditions: MRC5, 96 h; outline: as §1
# [1] = Cytotoxicity against human CRL7065 cells after 96 hrs by MTT assay; format: cell-based; conditions: CRL-7065, 96 h; outline: as §1
# SK-MEL-28 = experiment: Cytotoxicity against human SK-MEL-28 cells after 96 hrs by MTT assay; format: functional, cell-based; conditions: SK-MEL-28, 96 h; outline: as §1
# [2] = Cytotoxicity against human SKMES1 cells after 96 hrs by MTT assay; format: functional, cell-based; conditions: SK-MES-1, 96 h; outline: as §1
# DU-145 = experiment: Cytotoxicity against human DU145 cells after 96 hrs by MTT assay; format: functional, cell-based; conditions: DU-145, 96 h; outline: as §1
# HepG2 = experiment: Cytotoxicity against human HepG2 cells after 96 hrs by MTT assay; format: functional, cell-based; conditions: HepG2, 96 h; outline: as §1
# MCF7 = experiment: Cytotoxicity against human MCF7 cells after 96 hrs by MTT assay; format: functional, cell-based; conditions: MCF7, 96 h; outline: as §1
compound,measurement,setting,value
N#C/C(=C\c1c(-c2ccccc2)[nH]c2ccccc12)C(=O)c1ccc(Cl)cc1,pEC50,MT4,6.40
same,pEC50,CCRF-CEM,5.96
same,pEC50,WIL2-NS,5.35
same,pEC50,CCRF-SB,6.22
same,pEC50,MRC5,4.85
same,pEC50,[1],5.13
same,pEC50,SK-MEL-28,4.82
same,pEC50,[2],4.72
same,pEC50,DU-145,4.96
same,pEC50,HepG2,4.43
same,pEC50,MCF7,4.55
